VIM-2 inh = VIM-2 metallo-beta-lactamase inhibitors, primary screen, biochemical, epi-absorbance readout, Pseudomonas aeruginosa enzyme. 0.89% of 290,000 active. inhibition, % at 5.6 µM. purified VIM-2, nitrocefin hydrolysis, epi-absorbance fluorescence. AID 1527, 2009;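 active = inhibition above the mean of all tested compounds plus 3 SD, cutoff set per screening run, cut at about 7.5% in these data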;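 also: red hydrolysis product quenches plate fluorescence so inhibitors raise well fluorescence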
CTSL1 counter = Fasciola hepatica cathepsin L1 inhibitors, primary screen, counter-screen for PFM18AAP inhibitor project, biochemical, QFRET, fluorogenic peptide substrate; recombinant F. hepatica cathepsin L1, Z-Leu-Arg-MCA fluorescence; inhibition, % at 5.96 µM; 0.49% of 300,000 active; AID 1906, 2009;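 active = inhibition above the mean of all tested compounds plus 3 SD, set per screening campaign, cut at about 17% in these data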
M18AAP inhibitor = PfM18AAP inhibitors, malaria aminopeptidase, primary screen, biochemical, QFRET, recombinant enzyme; H-Glu-NHMec fluorogenic cleavage; M18 aspartyl aminopeptidase (Plasmodium falciparum 3D7); inhibition, % at 7.35 µM; AID 1822, 2009; 1.2% of 290,000 active;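 active = inhibition above the campaign mean inhibition over all tested compounds plus 3 SD, cut at about 28% in these data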
IMP-1 inh = IMP-1 metallo-beta-lactamase inhibitors, primary screen, biochemical, epi-absorbance readout, Pseudomonas aeruginosa enzyme; inhibition, % at 5.6 µM; purified IMP-1, nitrocefin hydrolysis, epi-absorbance fluorescence; 0.45% of 290,000 active;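 active = inhibition above the mean plus 3 SD of all compounds in the same screening run, cut at about 4.5% in these data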
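Assay system: purified recombinant IMP-1 beta-lactamase. Input: IMP-1 0.2 nM before substrate addition. Buffer or medium: Zinc- and detergent-supplemented HEPES buffer, pH 7.1. Schedule: 25 °C, 15 min preincubation, 25 min reaction. Signal: Epi-absorbance fluorescence, 480 nm excitation, 530 nm emission. Evaluation: percent inhibition from optical density relative to buffer-blank wells.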
Hits are given with their value; . = inactive; / = not tested or not shown. Hits are enriched below; roughly 2.7% of the tested compounds scored in any of these assays.

SMILES | VIM-2 inh | CTSL1 counter | M18AAP inhibitor | IMP-1 inh
Cc1c(NC(=O)C(C)OC(=O)c2ccc([N+](=O)[O-])s2)c(=O)n(-c2ccccc2)n1C (stereo not given) | . | 28 | . | .
O=C(O)C1C2C=CC(C2)C1C(=O)NCc1ccc(Cl)c(Cl)c1 (stereo not given) | . | . | . | .
CC(=O)Nc1ccc(NC(=O)CCCSc2nc3ccccc3[nH]2)cc1 | . | . | . | 7.8
CC(=O)c1cnc2nc(SCc3ccc(Cl)cc3)nn2c1C | . | . | . | .
CN(C)c1ccc(CNC23CC4CC(CC(C4)C2)C3)cc1 | . | / | . | .
CCCCN(CC)CCNC(=O)c1cn(C)c(=O)c2c1c1ccccc1n2C | . | . | . | .
CCS(=O)(=O)Nc1cccc(-c2ccc3nnc(-c4cccnc4)n3n2)c1 | 8.9 | . | . | .
CC12CCC(=O)N1C(C(=O)Nc1ccc(Cl)c(S(=O)(=O)N3CCCCC3)c1)CS2 (stereo not given) | / | . | / | /
COc1ccc(Br)cc1/C=N/NC(=O)Cn1nnnc1N | . | . | . | .
Cc1cc2[nH]c(=O)c(=O)[nH]c2cc1S(=O)(=O)N1CCN(c2ccccc2F)CC1 | . | . | . | .
O=C(NCCc1ccco1)c1cc(COc2cccc(C(F)(F)F)c2)on1 | . | . | . | .
CCC(CNc1cc(OC)cc2cccnc12)NC1CCCCC1 (stereo not given) | . | 86 | . | .
CCOC(CNC(=O)CN1C(=O)COc2ccc(S(=O)(=O)N3CC(C)CC(C)C3)cc21)OCC (stereo not given) | . | . | . | .
O=C(O)c1cc(NC(=O)c2cccc(C(=O)Nc3cc(C(=O)O)cc(C(=O)O)c3)c2)cc(C(=O)O)c1 | . | . | . | .
CC(C)(C)NC(=O)C(=O)NC(=O)c1c(F)cccc1Cl | . | . | . | .
CCOc1cc(N2CCOCC2)c(OCC)cc1NC(=O)CN1CCCC(C)C1 (stereo not given) | . | 45 | . | .
CCOC(=O)c1c(C)n(C)c2ccc(OCC(O)Cn3c(C)nc4ccccc43)cc12 (stereo not given) | . | . | . | .
CCOC(=O)N1CCN(C(=O)c2cccn3c(=O)c4c5c(sc4nc23)CCCC5)CC1 | . | . | . | .
CCOc1ccc(OCCCCN(C)C)cc1 | . | . | . | 35
Cc1cc2oc(=O)cc(C)c2cc1NC(=O)CCl | . | 79 | . | .
COC(=O)c1ccc(C2NC(=O)c3c(sc(C)c3C)N2)cc1 (stereo not given) | . | . | . | .
O=C1C2C3C=CC(C3)C2C(=O)N1CNc1ccc(O)cc1 (stereo not given) | / | 71 | / | /
Cn1c2ccccc2c2cc(/C=N/NC(=O)c3ccc(O)cc3O)ccc21 | . | . | . | .
COc1cc(C2c3sc(=O)[nH]c3SC3C(=O)N(c4ccc(Br)cc4)C(=O)C32)ccc1O (stereo not given) | . | . | 28 | .
OCCCNc1ncnc2sc3c(c12)CCN(Cc1ccccc1)C3 | . | 32 | . | .
SMILES | VIM-2 inh | CTSL1 counter | M18AAP inhibitor | IMP-1 inh
CC(=O)c1c[nH]c(C(=O)NCc2cccc(C(F)(F)F)c2)c1 | . | . | . | .
O=C(/C=C/c1ccoc1)c1ccccc1O | . | . | . | .
O=[N+]([O-])c1ccc(N2CCOCC2)cc1SCc1ccco1 | . | . | 31 | .
CCN1C(Nc2ccccc2)=NC[C@@H]1CC(C)C | . | . | . | .
O=C1C2C3C=CC(C2C(=O)N1CCO)C1C(=O)N(CCO)C(=O)C31 (stereo not given) | . | . | . | .
CCc1cc(=O)oc2c3c(cc(OCC(=O)NCc4ccccn4)c12)OC(C)(C)CC3 | . | . | . | .
Cc1cccc(NC(=S)NNc2cccc(Cl)c2)c1 | . | . | . | .
CC(=O)N1CCc2[nH]c3ccc(C)cc3c2C1 | . | 51 | . | .
Clc1ccccc1-c1nn2c(Cn3cnc4ccccc43)nnc2s1 | . | . | . | .
Cn1cc(C2=C(c3ccc(Cl)cc3Cl)C(=O)NC2=O)c2ccccc21 | . | . | . | 4.9
Cc1ccc(CNC(=O)Nc2ccc(F)cc2F)n1C | . | / | 30 | .
O=C(O)C(c1ccccc1)N1C(=O)/C(=C\c2ccc(-c3ccccc3Cl)o2)SC1=S (stereo not given) | . | . | . | 9.4
Cn1c(=O)c2ccccc2n(Cc2cccc(F)c2)c1=O | . | . | . | .
Cc1ccc(-c2ccc(/C=C3\C(=O)ON=C3c3ccccc3)o2)c([N+](=O)[O-])c1 | . | . | . | .
